Results on eight compounds are retold here after ChEMBL document CHEMBL1152585, “Identification of small molecule regulators of the nuclear receptor HNF4alpha based on naphthofuran scaffolds” (Bioorg Med Chem, 2009).

Usually ΔTm stands for the shift of the melting midpoint relative to a reference. One may read the pEC50 as the EC50 on a negative log10 scale, so that one unit is a factor of ten. As usually defined, the pIC50 is −log10 of the IC50, conventionally taken in molar units.

The target in experiment [1] is T1, Hepatocyte nuclear factor 4-alpha (Homo sapiens) (UniProt P41235).
T1 sequence (whole entry): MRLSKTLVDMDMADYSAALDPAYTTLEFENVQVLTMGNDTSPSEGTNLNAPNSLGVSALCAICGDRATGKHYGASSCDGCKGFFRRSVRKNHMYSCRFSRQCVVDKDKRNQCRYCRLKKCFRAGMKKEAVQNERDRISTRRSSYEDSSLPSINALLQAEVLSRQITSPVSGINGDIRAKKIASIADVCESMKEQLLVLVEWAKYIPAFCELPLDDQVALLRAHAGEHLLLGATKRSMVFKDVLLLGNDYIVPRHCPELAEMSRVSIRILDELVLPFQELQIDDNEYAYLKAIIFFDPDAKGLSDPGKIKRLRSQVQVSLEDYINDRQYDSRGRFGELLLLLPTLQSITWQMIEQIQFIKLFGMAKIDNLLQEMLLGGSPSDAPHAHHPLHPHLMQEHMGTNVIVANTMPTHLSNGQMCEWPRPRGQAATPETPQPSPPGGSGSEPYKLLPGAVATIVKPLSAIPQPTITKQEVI
In words: Stabilization of thermal denaturation-induced conformational change in human HNF4alpha nuclear receptor ligand binding domain assessed as change in transition temperature by thermofluor assay. Put shortly: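 Human HNF4α LBD (aa 133–368), 6xHis-tagged, expressed in E. coli, purified under denaturing conditions, renatured and TEV-cleaved (apo). Protein at 0.3 mg/mL in 20 mM Tris-Cl pH 8.0, 100 mM NaCl, with 3× molar excess test compound and SYPRO Orange (20× working). Heated 20–90 °C at 1 °C/min. ΔTm = Tm − T0 against a water control; means of 3–6 independent experiments ± SE.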
Background: DSF heats the sample and reads unfolding from a dye or from intrinsic fluorescence.

Experiment [2] concerns the target T2, Hepatocyte nuclear factor 4-alpha (Homo sapiens, UniProt P41235).
T2 sequence (P41235 whole entry): T1 sequence (whole entry)
In words: Agonist activity at human full length HNF4alpha nuclear receptor expressed in human HepG2/C3A cells co-transfected with LexADBD assessed as increase in transcriptional activity after 16 hrs by beta-galactosidase one hybrid assay. Format: functional, cell-based. The method, boiled down:
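Yeast one-hybrid with LexA DNA-binding domain fusions of HNF4α (full length, AF-1-deleted, or LBD lacking F domain). Increasing compound concentrations applied to yeast for 16 h, then β-galactosidase assay. EC50 taken from the dose–response curves.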

A short description of experiment [3]: Cytotoxicity against human HepG2/C3A cells after 48 hrs by MTT assay. Format: functional, cell-based.
Experiment [4] deals with T1, Hepatocyte nuclear factor 4-alpha (Homo sapiens). As to the kind of experiment: Agonist activity at human full length HNF4alpha nuclear receptor expressed in human HepG2/C3A cells co-transfected with LexADBD assessed as increase in transcriptional activity at 6.2 uM by beta-galactosidase one hybrid assay relative to control. The class given is functional, cell-based.

Experiment [5] has the same target. As to the kind of experiment: Agonist activity at human full length HNF4alpha nuclear receptor expressed in human HepG2/C3A cells co-transfected with LexADBD assessed as increase in transcriptional activity at 18.7 uM by beta-galactosidase one hybrid assay relative to control. Format: functional, cell-based.
Experiment [6] shares this target. As to the kind of experiment: Activation of HNFalpha transcriptional activity in human […] cells transfected with ApoB-luc assessed as activation of luciferase reporter gene after 24 hrs. The class given is cell-based. Put shortly:
(§1)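 HepG2C3A cells seeded at 6 × 10⁴/well in DMEM, transfected 24 h later (JetPEI) with 800 ng total DNA: 250 ng ApoB-Luc or ApoCIII-Luc reporter, 250 ng β-galactosidase plasmid, HNF4α expression vector. Treated 24 h (DMSO 0.5% control). Luciferase read in lysate supernatant and normalised to β-gal (4-MUG fluorescence, ex 365/em 450 nm). Fold induction vs DMSO. At least three independent experiments, in triplicate.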
Background: In a reporter assay the amount or activity of a reporter protein is the signal.

Experiment [7] shares this target. As to the kind of experiment: Activation of HNFalpha transcriptional activity in human […] cells transfected with ApoCIII-luc assessed as activation of luciferase reporter gene after 24 hrs. The class given is cell-based. Put shortly: as §1
Experiment [8] has the same target. In words: Agonist activity at human full length HNF4alpha nuclear receptor expressed in human HepG2/C3A cells co-transfected with LexADBD assessed as increase in transcriptional activity at 100 uM by beta-galactosidase one hybrid assay relative to control. Format: functional, cell-based.
The target is the same in experiment [9]. In words: Agonist activity at human full length HNF4alpha nuclear receptor expressed in human HepG2/C3A cells co-transfected with LexADBD assessed as increase in transcriptional activity at 9.3 uM by beta-galactosidase one hybrid assay relative to control. Format: functional, cell-based.
For experiment [10] the target is unchanged. As to the kind of experiment: Agonist activity at human full length HNF4alpha nuclear receptor expressed in human HepG2/C3A cells co-transfected with LexADBD assessed as increase in transcriptional activity at 12.5 uM by beta-galactosidase one hybrid assay relative to control. The class given is functional, cell-based.
The target is the same in experiment [11]. In words: Agonist activity at human HNF4alpha7 nuclear receptor LBDdetaF expressed in human HepG2/C3A cells co-transfected with LexADBD assessed as increase in transcriptional activity after 16 hrs by beta-galactosidase one hybrid assay. Format: functional, cell-based.
For experiment [12] the target is unchanged. In words: Agonist activity at AF1 deleted human HNF4alpha7 nuclear receptor expressed in human HepG2/C3A cells co-transfected with LexADBD assessed as increase in transcriptional activity after 16 hrs by beta-galactosidase one hybrid assay. The class given is functional, cell-based.
The test system of experiment [13] is HepG2/C3A. In words: Enhancement of beta-galactosidase activity in human HepG2/C3A cells transfected with estrogen receptor assessed as increase in transcriptional activity after 16 hrs. The class given is functional, cell-based.
Experiment [14] concerns HepG2/C3A. As to the kind of experiment: Enhancement of beta-galactosidase activity in human HepG2/C3A cells transfected with LexACOUP-TFII assessed as increase in transcriptional activity after 16 hrs. The class given is functional, cell-based.
Experiment [15] has as its system HepG2/C3A. As to the kind of experiment: Enhancement of beta-galactosidase activity in human HepG2/C3A cells transfected with Gal4 assessed as increase in transcriptional activity after 16 hrs. Format: functional, cell-based.

Structures are written as SMILES. pEC50, pIC50: −log10 of the molar value. Activity calls are given as the source filed them. The calls are words filed in the database; no cut-off is given here. Bounds are passed on as bounds.

Consider `O=[N+]([O-])c1cc2c(ccc3cc(O)ccc32)o1`, for which, in experiment [1], the ΔTm was 0.84 °C. In addition, the pEC50 in [2] is 5.71. The same compound showed a pIC50 in [3] of 5.30. Also, the fold change (FC) in experiment [4] amounted to 11.1.
Regarding `Cc1c([N+](=O)[O-])oc2ccc3ccccc3c12`, in experiment [5], the fold change (FC) was 5.51. Besides, the negative logarithm of the EC50 (pEC50) in [2] was 5.89. For the same compound, the Activity result in experiment [6] and in experiment [7] was “Dose-dependent effect” in each case. The pIC50 in [3] is < 5.30.
Turning to `NC(=O)c1cc2c(ccc3ccccc32)o1`, in [8], the fold change (FC) was 2. For the same compound, the pEC50 in experiment [2] is < 4.00. Further, in experiment [3], the pIC50 was < 5.30.
In the case of `COc1ccc2ccc3oc([N+](=O)[O-])cc3c2c1`, the pEC50 in experiment [2] was 5.63. The compound also gave a pIC50 in experiment [3] of 5.64. In experiment [9], the fold change (FC) came to 7.97.
With `O=[N+]([O-])c1cc2c(ccc3ccccc32)o1`, the fold change (FC) in [10] amounted to 4.46. Further, in [2], the pEC50 is 5.68. This compound also showed a pIC50 in [3] of 5.60.
`COc1ccc2c(ccc3oc([N+](=O)[O-])cc32)c1`: the outcome in experiment [11] and in experiment [12] was inactive. For the same compound, the pEC50 in experiment [2] is 5.59. The compound also gave a pIC50 in experiment [3] of 5.65. Also, the fold change (FC) in [9] amounted to 8.05.
Take `COc1cc2ccccc2c2cc([N+](=O)[O-])oc12`: the result with HepG2/C3A [13], in the experiment with HepG2/C3A [14] and in the experiment on HepG2/C3A [15] was inactive. The pEC50 in experiment [2] is 5.83. The same compound gave a pIC50 in experiment [3] of 5.36. Also, the fold change (FC) in [9] came to 6.6.
Consider `O=[N+]([O-])c1oc2ccc3ccccc3c2c1CCO`, for which the fold change (FC) in experiment [10] is 4.58. For the same compound, the pEC50 in experiment [2] was 5.91. Moreover, the pIC50 in [3] was 5.69.
